This is an account of results in article PMC4064470 (Journal of medicinal chemistry, 2013).

For experiment [1], the target named is T1, recombinant mouse VAP-1 (Mus musculus, UniProt O70423).
T1 sequence (O70423 1-765): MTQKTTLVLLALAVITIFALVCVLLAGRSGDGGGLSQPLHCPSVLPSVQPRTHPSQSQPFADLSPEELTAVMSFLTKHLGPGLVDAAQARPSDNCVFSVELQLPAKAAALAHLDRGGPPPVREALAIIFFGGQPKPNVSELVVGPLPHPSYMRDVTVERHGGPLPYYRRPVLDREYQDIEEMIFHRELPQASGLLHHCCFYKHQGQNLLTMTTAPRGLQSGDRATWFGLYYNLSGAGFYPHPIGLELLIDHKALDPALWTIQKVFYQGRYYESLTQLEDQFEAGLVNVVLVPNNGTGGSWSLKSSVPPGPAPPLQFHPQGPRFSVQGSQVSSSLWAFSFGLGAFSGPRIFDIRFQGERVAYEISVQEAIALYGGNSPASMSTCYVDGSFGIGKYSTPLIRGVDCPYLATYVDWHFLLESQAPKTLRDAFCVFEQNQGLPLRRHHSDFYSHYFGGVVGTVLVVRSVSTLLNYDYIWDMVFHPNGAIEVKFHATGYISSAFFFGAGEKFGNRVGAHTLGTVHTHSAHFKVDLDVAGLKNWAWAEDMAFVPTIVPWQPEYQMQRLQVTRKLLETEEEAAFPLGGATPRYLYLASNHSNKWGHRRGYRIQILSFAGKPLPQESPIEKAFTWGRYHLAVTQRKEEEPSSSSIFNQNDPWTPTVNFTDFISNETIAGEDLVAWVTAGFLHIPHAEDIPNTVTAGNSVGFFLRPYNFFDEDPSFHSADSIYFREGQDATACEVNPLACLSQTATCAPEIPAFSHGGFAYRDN
Kind of experiment: In vitro inhibition of recombinant mouse VAP-1 activity. In kind it is biochemical. To be noted: control compound; mouse VAP-1 in Figure 1. Summed up:
(§1)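 Enzyme source was lysate of CHO cells stably transfected with VAP-1 (native CHO has negligible activity), dosed to give 0.6 A490/h. Test compound (1 nM–50 μM) was preincubated 30 min at 37 °C with 0.2 M potassium phosphate pH 7.6, 1 mM 2,4-dichlorophenol, 500 μM 4-aminoantipyrine and 4 U/ml HRP. Then 1 mM benzylamine (final) was added for 1 h at 37 °C and A490 read. Percent inhibition was background-corrected and IC50 fitted, from two to six experiments.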

Experiment [2] has as its target T2, recombinant human VAP-1 (Homo sapiens, UniProt Q16853).
T2 sequence (Q16853 1-763): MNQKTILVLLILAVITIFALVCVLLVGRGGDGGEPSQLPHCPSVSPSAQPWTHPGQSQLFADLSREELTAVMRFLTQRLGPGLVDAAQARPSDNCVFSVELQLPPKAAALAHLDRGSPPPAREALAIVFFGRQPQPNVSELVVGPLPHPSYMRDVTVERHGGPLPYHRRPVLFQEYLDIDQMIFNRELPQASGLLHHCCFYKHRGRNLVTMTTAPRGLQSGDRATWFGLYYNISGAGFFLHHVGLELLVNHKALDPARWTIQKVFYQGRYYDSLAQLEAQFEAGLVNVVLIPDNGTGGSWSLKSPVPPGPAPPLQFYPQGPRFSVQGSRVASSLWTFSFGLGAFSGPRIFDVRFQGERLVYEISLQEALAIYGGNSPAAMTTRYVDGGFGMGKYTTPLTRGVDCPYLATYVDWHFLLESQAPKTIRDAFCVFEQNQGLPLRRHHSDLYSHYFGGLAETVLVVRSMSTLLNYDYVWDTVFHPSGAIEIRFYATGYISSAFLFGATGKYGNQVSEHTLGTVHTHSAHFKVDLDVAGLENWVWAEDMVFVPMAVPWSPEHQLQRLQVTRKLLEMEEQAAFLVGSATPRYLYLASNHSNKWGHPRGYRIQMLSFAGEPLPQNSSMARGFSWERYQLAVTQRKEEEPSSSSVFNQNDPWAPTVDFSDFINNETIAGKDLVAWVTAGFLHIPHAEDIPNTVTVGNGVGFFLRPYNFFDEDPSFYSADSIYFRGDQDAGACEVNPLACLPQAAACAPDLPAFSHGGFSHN
Nature of the experiment: In vitro inhibition of recombinant human VAP-1 activity. To be noted: control compound. The format is biochemical. Put shortly:
as §1

As to `CN(N)[C@H](c1ccccc1)[C@@H](O)c1ccccc1.O=C(O)C(O)C(O)C(=O)O` [Compound 11d, (1S,2R)-2-(1-methylhydrazino)-1,2-diphenylethanol (S,S)-tartrate salt], the “inhibition of rodent VAP-1 (in words)” value in experiment [1] is listed as “inhibits”. The “inhibition of human VAP-1 (in words)” value in experiment [2] is “inhibits”.
